Measured values published in ChEMBL document CHEMBL3774374, “The Effect of Small Molecules on Sterol Homeostasis: Measuring 7-Dehydrocholesterol in Dhcr7-Deficient Neuro2a Cells and Human Fibroblasts” (J Med Chem, 2016).
Activity calls are given as the source filed them. No cut-off for these calls is given here.

Legend:
[1] = test system: N2a; assay: Increase in lanosterol levels in Dhcr7-deficient mouse Neuro2a cells at 1 uM by LC-MS analysis; type: functional, cell-based
Method in brief: (§1)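 Dhcr7-deficient Neuro2a cells (13000/well, 0.5% FBS medium) on predeposited compound, 24 h at 37 °C. Hoechst-stained and imaged to count cells. Lysed in methanol containing isotope-labelled sterol standards, derivatized with PTAD 20 min at RT, then isocratic C18 UPLC-MS/SRM. Remaining extract silylated with BSTFA for GC-MS, quantified against d7-cholesterol. Follow-up runs in triplicate.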

[2] = test system: Fibroblast; assay: Increase in lanosterol levels in human SLOS fibroblasts at 1 uM by LC-MS/GC-MS analysis; type: functional, cell-based
Method in brief: (§2)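 SLOS patient skin fibroblasts (passage 8–20) grown in 96-well plates in delipidated serum with compound for 5 days; three different SLOS lines. Sterols quantified by PTAD-derivatized UPLC-MS plus GC-MS; 7-DHC expressed as percentage of untreated cells.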

[3] = target: T1, Delta(24)-sterol reductase (Mus musculus) (UniProt Q8VCH6); assay: Inhibition of DR24 in Dhcr7-deficient mouse Neuro2a cells assessed as decrease in 7-DHC levels at 1 uM by LC-MS/GC-MS analysis; type: cell-based; method in brief: as §1
T1 sequence (whole entry): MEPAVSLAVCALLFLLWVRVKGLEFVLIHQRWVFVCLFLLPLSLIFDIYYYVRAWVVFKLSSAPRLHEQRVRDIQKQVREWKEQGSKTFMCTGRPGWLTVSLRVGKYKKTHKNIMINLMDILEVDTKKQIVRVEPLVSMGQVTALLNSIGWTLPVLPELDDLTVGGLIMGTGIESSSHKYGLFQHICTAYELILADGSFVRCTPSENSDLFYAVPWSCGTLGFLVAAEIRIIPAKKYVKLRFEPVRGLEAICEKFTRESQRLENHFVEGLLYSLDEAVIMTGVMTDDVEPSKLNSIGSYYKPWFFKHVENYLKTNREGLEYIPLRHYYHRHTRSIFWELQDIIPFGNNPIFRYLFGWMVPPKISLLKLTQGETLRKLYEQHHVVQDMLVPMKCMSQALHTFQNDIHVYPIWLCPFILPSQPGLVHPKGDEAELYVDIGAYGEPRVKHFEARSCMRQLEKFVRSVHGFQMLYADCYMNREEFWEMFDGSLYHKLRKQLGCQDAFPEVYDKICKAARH

[4] = test system: N2a; assay: Change in cholesterol level in Dhcr7-deficient mouse Neuro2a cells at 100 nM by LC-MS/GC-MS analysis; type: functional, cell-based
Method in brief: (§3)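 Follow-up (verification) assay in 96-well plates, run as the 384-well screen, in triplicate, at varying compound concentrations. Cells counted by Hoechst imaging, washed with PBS, then lysed in MeOH with BHT/TPP and isotope standards (d7-Chol, d7-7-DHC, 13C3-Des, 13C3-Lan). Sterols derivatised with PTAD for 20 min at RT and quantified by C18 UPLC-MS (SRM). Remaining sample silylated with BSTFA and run on GC-MS, quantified against d7-Chol.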

[5] = target: T1, Delta(24)-sterol reductase (Mus musculus); assay: Inhibition of DR24 in Dhcr7-deficient mouse Neuro2a cells assessed as increase in desmosterol levels at 100 nM by LC-MS/GC-MS analysis; type: cell-based; method in brief: as §3
[6] = target: T1, Delta(24)-sterol reductase (Mus musculus); assay: Inhibition of DR24 in Dhcr7-deficient mouse Neuro2a cells assessed as increase in lanosterol levels at 100 nM by LC-MS/GC-MS analysis; type: cell-based; method in brief: as §3
[7] = target: T2, 3-beta-hydroxysteroid-Delta(8),Delta(7)-isomerase (Mus musculus) (UniProt P70245); assay: Inhibition of delta 8-7 isomerase in Dhcr7-deficient mouse Neuro2a cells assessed as decrease in 7-DHC levels at 1 uM by LC-MS/GC-MS analysis; type: cell-based; method in brief: as §1
T2 sequence (whole entry): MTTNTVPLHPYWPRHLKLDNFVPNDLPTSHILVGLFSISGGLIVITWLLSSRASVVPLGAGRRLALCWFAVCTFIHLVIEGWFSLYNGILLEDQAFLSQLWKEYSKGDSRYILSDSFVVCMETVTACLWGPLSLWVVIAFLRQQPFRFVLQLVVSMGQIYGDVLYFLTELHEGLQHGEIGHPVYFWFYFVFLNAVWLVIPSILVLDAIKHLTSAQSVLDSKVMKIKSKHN

[8] = target: T1, Delta(24)-sterol reductase (Mus musculus); assay: Inhibition of DR24 in mouse Neuro2a cells assessed as decrease in 7-DHC levels at 1 uM by LC-MS/GC-MS analysis; type: cell-based
Method in brief: (§4)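 Control Neuro2a cells (10000/well, 0.5% FBS) on compound, 24 h. Hoechst cell count, then methanol lysis with labelled standards (d7-7-DHC, 13C3-desmosterol, 13C3-lanosterol), PTAD derivatization 20 min at RT, UPLC-MS SRM. GC-MS of silylated extract for further sterols.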

[9] = target: T2, 3-beta-hydroxysteroid-Delta(8),Delta(7)-isomerase (Mus musculus); assay: Inhibition of delta 8-7 isomerase in mouse Neuro2a cells assessed as decrease in 7-DHC levels at 1 uM by LC-MS/GC-MS analysis; type: cell-based; method in brief: as §4
[10] = target: T1, Delta(24)-sterol reductase (Mus musculus); assay: Inhibition of C-24 reductase in Dhcr7-deficient mouse Neuro2a cells assessed as increase in zymosterol levels at 1 uM by LC-MS/GC-MS analysis; type: cell-based; method in brief: as §1
[11] = target: T1, Delta(24)-sterol reductase (Mus musculus); assay: Inhibition of C-24 reductase in Dhcr7-deficient mouse Neuro2a cells assessed as increase in desmosterol levels at 1 uM by LC-MS/GC-MS analysis; type: cell-based; method in brief: as §1
[12] = target: 3-beta-hydroxysteroid-Delta(8),Delta(7)-isomerase (Homo sapiens) (UniProt Q15125); assay: Inhibition of delta 8-7 isomerase in human SLOS fibroblasts assessed as decrease in 7-DHC levels at 10 nM after 5 days by LC-MS/GC-MS analysis; method in brief: as §2
Sequence of 3-beta-hydroxysteroid-Delta(8),Delta(7)-isomerase (Homo sapiens) (Q15125 whole entry): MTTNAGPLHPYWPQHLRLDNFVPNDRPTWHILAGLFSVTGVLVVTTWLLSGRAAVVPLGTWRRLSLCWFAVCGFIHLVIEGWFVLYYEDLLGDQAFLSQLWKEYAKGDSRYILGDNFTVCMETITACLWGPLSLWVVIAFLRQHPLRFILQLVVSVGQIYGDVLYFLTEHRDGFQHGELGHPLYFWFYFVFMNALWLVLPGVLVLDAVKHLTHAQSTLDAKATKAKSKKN

[13] = Cytotoxicity against human SLOS fibroblasts at 5 uM after 5 days by Cell Titer assay; type: cell-based; details: fibroblast, 120 h
[14] = test system: Fibroblast; assay: Decrease in cholesterol levels in human SLOS fibroblasts at 10 nM after 5 days by LC-MS/GC-MS analysis; type: functional, cell-based; method in brief: as §2
[15] = target: T2, 3-beta-hydroxysteroid-Delta(8),Delta(7)-isomerase (Mus musculus); assay: Inhibition of delta 8-7 isomerase in Dhcr7-deficient mouse Neuro2a cells assessed as decrease in 7-DHC levels at 200 nM after 24 hrs by LC-MS analysis; type: cell-based
Method in brief: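 384-well screen: Dhcr7-deficient Neuro2a cells (13000/well) dispensed in 0.5% FBS medium onto predeposited compound (five wells each at 20 and 200 nM) and incubated 24 h at 37 °C. Nuclei Hoechst-stained and counted by automated imaging. Cells lysed in MeOH with deuterated and 13C standards, then derivatised with PTAD for 20 min at RT. 7-DHC measured by isocratic UPLC-MS (SRM) and expressed as pg per cell; DMSO wells served as controls.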

[16] = target: T1, Delta(24)-sterol reductase (Mus musculus); assay: Inhibition of DR24 in Dhcr7-deficient mouse Neuro2a cells assessed as decrease in 7-DHC levels at 200 nM after 24 hrs by LC-MS analysis; type: cell-based
Method in brief: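 384-well screen: Dhcr7-deficient Neuro2a cells (13000/well, 0.5% FBS) with compound at 20 or 200 nM (five wells each), 24 h at 37 °C. Cells counted after Hoechst imaging, then methanol lysis with d7-7-DHC standard, PTAD derivatization 20 min at RT, UPLC-MS SRM (7-DHC 560→365). Read-out is pg 7-DHC per cell.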

[17] = target: T3, Delta(24)-sterol reductase (Homo sapiens) (UniProt Q15392); assay: Inhibition of DR24 in human SLOS fibroblasts assessed as decrease in 7-DHC levels at 10 nM after 5 days by LC-MS/GC-MS analysis; method in brief: as §2
T3 sequence (whole entry): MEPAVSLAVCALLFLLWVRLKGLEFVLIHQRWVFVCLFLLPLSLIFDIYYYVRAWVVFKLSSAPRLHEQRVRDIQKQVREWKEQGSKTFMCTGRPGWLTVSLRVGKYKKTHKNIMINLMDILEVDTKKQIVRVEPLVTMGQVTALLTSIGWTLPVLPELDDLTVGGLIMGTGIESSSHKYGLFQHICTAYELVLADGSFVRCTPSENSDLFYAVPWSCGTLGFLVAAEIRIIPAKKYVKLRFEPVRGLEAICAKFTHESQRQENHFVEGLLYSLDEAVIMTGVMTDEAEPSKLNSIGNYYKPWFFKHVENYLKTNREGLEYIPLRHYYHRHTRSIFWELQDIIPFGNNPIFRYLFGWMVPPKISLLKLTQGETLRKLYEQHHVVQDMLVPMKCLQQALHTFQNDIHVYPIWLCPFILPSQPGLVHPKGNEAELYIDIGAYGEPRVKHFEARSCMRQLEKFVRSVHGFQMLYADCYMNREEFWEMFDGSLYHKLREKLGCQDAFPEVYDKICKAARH

With `CC(=O)O[C@@]1(C(C)=O)CC[C@H]2[C@H]3C=C(C)C4=CC(=O)CC[C@]4(C)[C@H]3CC[C@@]21C` the Activity [1] was “Active” and the Activity [2] was “Active”.
With `CCC(COC(=O)c1cc(OC)c(OC)c(OC)c1)(c1ccccc1)N(C)C` (configuration not stated) the inhibition [3] was “Active”, the Activity [4] was “inactive” and the inhibition [5] was “Active”. The inhibition [6] was “Active”.
For `Oc1ccc2c(c1)CC[C@H](c1ccccc1)[C@@H]2c1ccc(OCCN2CCCC2)cc1`, the inhibition [7] was “Active”, the inhibition [3] was “Active” and the “Decrease in 7-DHC levels (active/inactive call)” value [8] was “Active”. For the same compound, the “Activity (decrease in 7-DHC levels)” value [9] was “Active”, the inhibition [10] was “Active” and the inhibition [11] was “Active”.
For `Cc1c(-c2ccc(O)cc2)n(Cc2ccc(OCCN3CCCCCC3)cc2)c2ccc(O)cc12` [BAZEDOXIFENE], the inhibition [12] was “Active”, the Activity [13] was “Toxic” and the inhibition [7] was “Active”. For the same compound, the inhibition [3] was “Active”, the Activity [14] was “inactive” and the “Decrease in 7-DHC levels (active/inactive call)” value [8] was “Active”. The inhibition [15] was “Active”, the inhibition [16] was “Active” and the “Activity (decrease in 7-DHC levels)” value [9] was “Active”. The inhibition [17] was “Active”.
